In ChEMBL document CHEMBL4513216, “Probing the Open Global Health Chemical Diversity Library for Multistage-Active Starting Points for Next-Generation Antimalarials” (ACS Infect Dis, 2020) one finds cytotoxicity data, which are given here for 97 compounds.

Structures are written as SMILES.

The series in a line: Toxicity liver stage against HepG2, at 10uM. In kind it is cell-based. Further details: test concentration 10 uM, cell line HepG2-A16-CD81EGFP. Conditions: human, HepG2-A16-CD81EGFP cells; read-out: INHIBITION
The procedure, abridged:
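Uninfected HepG2-A16-CD81EGFP cells, 3 × 10^3 per well, 1536-well, plated on prespotted compound at 10 μM final, parasite-free screening media added to match infected plates; puromycin 10 μM positive, DMSO 0.5% negative; run in parallel with 48 h PbLuc assay at 37 °C, 5% CO2; viability by CellTiter-Glo luminescence, normalized to controls.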
In the case of `COc1ccnc(N2CCN(CC(=O)N3CCOCC3)CC2)n1`, the cytotoxicity at 10 µM was -7.37%.
Then `C[C@@H](NCc1cccc(Cl)c1)c1onc(-c2ccccc2)c1C(=O)O`, with -4.98%; and `O=C1N[C@@H]2CCN(C(=O)c3ccccc3)[C@@H]2C(=O)N1c1ccc(F)cc1`, with 7.62%; and `O=C(NCc1ccco1)c1cccc(C(=O)NCc2ccco2)n1`, with 5.7%.
Take `Cn1cc(-c2nnc3sc(C4CC4)nn23)cn1`: the cytotoxicity at 10 µM is -3.08%.
Take `CCCc1cc(=O)[nH]c2nnc(SCC(N)=O)n12`: the cytotoxicity at 10 µM stood at 13.8%.
The result for `CC1(C)OCC2(CO1)CN(C(=O)c1ccccc1Br)C2` reads -7.31%; that for `NC1CCc2c(ccc(=O)n2Cc2ccncc2)C1` (configuration not stated), -4.16%.
As for `CC1c2ncc(COCC3CCCC3)n2CCN1S(=O)(=O)N(C)C` (configuration not stated), the cytotoxicity at 10 µM worked out at 14.6%.
Then `O=C(CCO)N1CCC2(CCc3ccc(-c4ccoc4)cc32)CC1`, with 16.1%.
`Cn1cccc1C(=O)N1CCCC2(CCCN2S(C)(=O)=O)C1` (configuration not stated): the cytotoxicity at 10 µM was 6.28%.
The result for `Cc1cnc(N2CCC3(CC2)CC(NS(C)(=O)=O)CO3)nc1` (configuration not stated) reads 2.87%; that for `CC(NC(=O)N1CCN(c2ccc(Cl)cc2)CC1)C(=O)N1CCSCC1` (configuration not stated), 25.4%; that for `CNC(=O)C1Cn2ccnc2C2(CCN(CCF)CC2)O1` (configuration not stated), -12.6%.
As to `Cc1cc(C(F)(F)F)nn1CCCNC(=O)C1CCN(S(C)(=O)=O)CC1`, the cytotoxicity at 10 µM was -4.56%.
As to `Cc1cc(C(=O)Nc2cnn(CC(F)(F)F)c2)nc(N(C)C)n1`, the cytotoxicity at 10 µM was -2.89%.
The result for `O=C(COCc1nc(-c2ccncc2)no1)N1CCOCC1` reads -7.08%; that for `COc1ccccc1NC(=O)c1cnc(C2CCN(C(C)=O)C2)nc1C` (configuration not stated), 6.42%; that for `Cc1ccc2nc(C(=O)N(C)[C@@H]3CC[C@@H](N4CCCC4)[C@@H]3O)cn2c1`, 1.67%.
With `CC(=O)N1CCN(c2ccnc(C)n2)CC(COc2ccccc2)C1` (configuration not stated), the cytotoxicity at 10 µM was -6.16%.
On to `CCc1cc(C(=O)N2CCCC2c2nc(O)cc(CC)n2)on1` (configuration not stated), for which the cytotoxicity at 10 µM was -7%.
Then `O=C(CS(=O)(=O)Cc1csc(-c2ccc(F)cc2)n1)NCC1CC1`, with -3.06%; and `Nc1cccnc1N1CCC(O)CC1`, with 2.3%; and `O=C(NCc1cc(-c2ccccc2)no1)NCC1CCCO1` (configuration not stated), with -3.01%.
The result for `Cc1cc(C)cc(NCCC(=O)NC2CCCCC2)c1` reads 7.61%; that for `CCCS(=O)(=O)NCC(O)c1c(Cl)cccc1Cl` (configuration not stated), 7.52%.
Then `Cc1ccc(N2CCCN(C(=O)CCc3ccsc3)CC2)nn1`, with -2.22%.
Regarding `CN1CCN(CCOc2ccc(NC(=O)c3cnc[nH]3)cc2)CC1`, the cytotoxicity at 10 µM came out at 0.71%.
In the case of `Cc1ccc(CC(NC(=O)Cn2cnnn2)c2ccccn2)cc1` (configuration not stated), the cytotoxicity at 10 µM turned out to be 1.72%.
Then `Cc1ncccc1C(=O)NC1CC(=O)N(CC(F)(F)F)C1` (configuration not stated), with 1.2%; and `COc1ccc(-c2nc(CCNC(=O)NCC3CCOC3)co2)cc1` (configuration not stated), with -3.1%.
As to `COC(=O)N1CCCC(NC(=O)NCc2csc(C)n2)C1` (configuration not stated), the cytotoxicity at 10 µM was 3.93%.
On to `CCCNC(=O)Cn1c(C)nn(C(C)(C)C)c1=O`, for which the cytotoxicity at 10 µM was 4.62%.
Consider `Cc1ccc(-n2cnnn2)cc1NCC(=O)Nc1ccccc1Cl`, for which the cytotoxicity at 10 µM worked out at 7.95%.
The result for `CS(=O)(=O)NC1CCN(C(=O)c2ccc3ccccc3c2)C1` (configuration not stated) reads -9.14%.
The result for `CC(C)Cc1cc(NC(=O)c2ccc3[nH]nnc3c2)n(C)n1` reads -7%.
Then `CN(C)c1nccc(CNC(=O)NCc2ccco2)n1`, with -2.48%; and `CCN1CCN(Cc2nc(C)no2)CC1`, with 0.978%.
On to `O=C(NCc1ccon1)N1CCC(n2ccc(C(F)(F)F)n2)CC1`, for which the cytotoxicity at 10 µM was -0.0817%.
Then `O=C(NCc1cccnc1)NC1CCCN(c2ncccn2)C1` (configuration not stated), with -2.5%; and `Cc1cnn(CC2CCCN2C(=O)CCc2c(C)nn(C)c2C)c1` (configuration not stated), with 0.407%; and `COCC(O)CNC(=O)Nc1c(F)cc(F)cc1-c1ccccc1` (configuration not stated), with -4.17%.
For `CC(=O)N1Cc2ccccc2CC1C(=O)Nc1ccc(N(C)C)cn1` (configuration not stated), the cytotoxicity at 10 µM is -1.92%.
The result for `CCCOC1CCCN(C(=O)c2csc(S(N)(=O)=O)c2)C1` (configuration not stated) reads -5.45%.
Then `COc1ccccc1C1(CNCc2ccc([S+](C)[O-])cc2)CC1` (configuration not stated), with 7.56%; and `COc1ccc(C)cc1C(C)NCc1cnnn1C` (configuration not stated), with 0.211%; and `Cc1csc(C(C)(C)NCC(=O)N2CCCC(C(N)=O)C2)n1` (configuration not stated), with 5.73%.
The result for `Cc1ccn(-c2ccc(NCc3ccnc(N4CCCCC4)c3)nn2)n1` reads -0.715%; that for `Cc1noc(C2CCN(C(=O)c3c(C)noc3C)CC2)n1`, 5.65%; that for `CN(C)C(=O)CNC(=O)c1cc(Br)c2c(c1)OCCO2`, 16.4%.
Turning to `COc1ccc(-n2cnnc2SCC(C)(C)O)cn1`, the cytotoxicity at 10 µM stood at 13.5%.
`Cc1cc(CN(C)C(=O)NC(C)c2nncn2C)no1` (configuration not stated): the cytotoxicity at 10 µM turned out to be 8.79%.
Then `COCCN1CCO[C@@H]2CN(C(=O)c3ccc4[nH]ccc4c3)CC[C@@H]2C1`, with -110%; and `CC(C)c1cc(C(=O)N2CCN(C)[C@@H]3CS(=O)(=O)C[C@@H]32)no1`, with 4.14%.
`CC(=O)N1CCCN(C(=O)Nc2ccccc2N2CCOC2=O)CC1`: the cytotoxicity at 10 µM came to 0.334%.
The result for `Cc1cc(C)n(CCCN(C)C(=O)C2COc3ccccc3C2)n1` (configuration not stated) reads -5.95%; that for `COCCn1cnnc1CN(C)c1nc(N)ncc1C`, -7.85%; that for `COCC(=O)N1C[C@H]2CNC[C@@]2(C(=O)NCc2nc(C)cc(C)n2)C1`, 14.7%.
`O=C(NCCCO)C1(N2CCCCC2)Cc2ccccc2C1`: the cytotoxicity at 10 µM was -3.07%.
For `CC(C)S(=O)(=O)N1CCC(Cc2cccc(C(=O)O)c2)C1` (configuration not stated), the cytotoxicity at 10 µM is 1.31%.
Then `COc1nc(C)c(C(=O)N2CCc3[nH]nc(C4CCCC4)c3C2)s1`, with 7.51%.
For the compound `Cc1ccc(C2CC(=O)NCc3nc(N)sc32)cc1C` (configuration not stated), the cytotoxicity at 10 µM was -8.47%.
The result for `Cc1cnn(CC(=O)N2CCC3(CCC(=O)N(CCCO)C3)CC2)c1` reads -9.44%; that for `Cc1nccn1CCC1CCCCN1Cc1ccc(O)cc1Cl` (configuration not stated), -4.23%; that for `CCC(CO)n1cnc2scc(C)c2c1=O` (configuration not stated), -7.37%.
The result for `CN(Cc1ccoc1)C(=O)C1CC(=O)N(Cc2ccncc2)C1` (configuration not stated) reads -0.766%; that for `Cc1ccc(NCCCc2c(C)noc2C)nn1`, 8.12%.
With `Cn1nccc1CNC(=O)Cn1nc(C(F)(F)F)cc1C1CC1`, the cytotoxicity at 10 µM is -6.36%.
Regarding `NC(=O)C1(CCCc2cccnc2)CCCN(c2ncccn2)C1` (configuration not stated), the cytotoxicity at 10 µM stood at 3.61%.
For `Cc1nccn1C1CCCN(C(=O)CCOCC(F)(F)F)C1` (configuration not stated), the cytotoxicity at 10 µM was -11.4%.
Turning to `CNc1snc(C)c1C(=O)N1CCC(Nc2ccc(C)nn2)CC1`, the cytotoxicity at 10 µM is -8.27%.
Then `Cc1ccc(NC2CCN(C(=O)c3c(C)nn(C)c3Cl)CC2)nn1`, with -11.6%.
On to `CSCCCN1CCCC1c1noc(C(C)C)n1` (configuration not stated), for which the cytotoxicity at 10 µM was -12.5%.
Regarding `CC(NC(=O)CCc1ccsc1)c1ccc2c(c1)NC(=O)CO2` (configuration not stated), the cytotoxicity at 10 µM was -6.16%.
For `COc1ccc(C2CCCCCN2CCCNS(C)(=O)=O)cc1` (configuration not stated), the cytotoxicity at 10 µM was -6.07%.
Then `Cc1csc(N2CCN(C(=O)c3c(C)oc(C)c3C)CC2)n1`, with -14%; and `CC(=O)NC1CCCN(C(=O)NCc2ccc(-n3cccn3)cc2)C1` (configuration not stated), with -11.8%; and `O=C(NCCc1coc(-c2ccc(F)cc2)n1)NC1CC1`, with -3.24%.
In the case of `Cc1cc(OCC(=O)N2CCCC(c3nc(C)c(C)s3)C2)no1` (configuration not stated), the cytotoxicity at 10 µM was -16.4%.
For `Cc1nc(C(=O)N2CCCC2c2c(C)nn(C)c2Cl)ccc1C#N` (configuration not stated), the cytotoxicity at 10 µM was -12.8%.
The result for `CCOC(=O)C1CCN(Cc2csc(-c3ccc(C)o3)n2)CC1` reads -11.4%; that for `CC(C)c1nc2n(n1)CC(NCc1nc(-c3ccccn3)no1)CC2` (configuration not stated), -5.08%; that for `COc1c(C2CCCN2C(=O)c2ccnc(N(C)C)c2)c(C)nn1C` (configuration not stated), 1.9%.
Then `Cc1ccccc1C(=O)N1CCOCC1CN(C)C` (configuration not stated), with -2.1%; and `CN1CCC(CN2CCC3(CCCN(Cc4ccoc4)C3)C2=O)CC1` (configuration not stated), with -12.9%.
As for `Cc1ccc(C(=O)N2CCN3C[C@H](Oc4cccc(F)c4)C[C@H]3C2)cn1`, the cytotoxicity at 10 µM is 11.2%.
In the case of `COCc1cncc2c1CCN(Cc1cccs1)C2`, the cytotoxicity at 10 µM was -0.95%.
The result for `O=C(Cc1ccccc1)N1CCC2(CCN2Cc2ccc(F)cc2)C1` (configuration not stated) reads 2.17%; that for `O=C1[C@H]2CN(C(=O)[C@H]3CCCO3)C[C@H]2CN1CCN1CCCC1`, -3.66%; that for `CN(Cc1cncnc1)Cc1cn2c(n1)CN(C1CCOC1)CC2` (configuration not stated), -9.36%.
With `CC(C)OCc1ncn2c1CN(CCO)CCC2`, the cytotoxicity at 10 µM is 8.37%.
In the case of `Cc1cc(CN2C[C@H]3CCC[C@@]3(COCc3csc(C)n3)C2)no1`, the cytotoxicity at 10 µM worked out at 11.6%.
The result for `CN(C)[C@@H]1CCN(C(=O)C2CCOCC2)[C@H]1Cc1ccncc1` reads 1.72%; that for `CCN1CC(=O)NCC12CCN(C(=O)c1ccco1)C2` (configuration not stated), -2.86%.
The result for `O=C(c1cccc(F)c1)N1CCC2(CC1)CC(N1CCOCC1)C2` reads -8.02%; that for `COCCN1CCN(S(=O)(=O)C2CC2)Cc2ccc(C)nc21`, 3.38%; that for `O=C1C[C@@H]2CC[C@H](CN1)N2C(=O)CCCc1ccc(Cl)cc1`, -7.05%.
